PubChem BioAssay AID588746 (Vanderbilt Specialized Chemistry Center, 2011)
Activity calls are given as the source filed them.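 Rule for the calls: active = a clear concentration-dependent response in the calcium flux assay, with a fitted half-maximal potency; inactive = the rest.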

Target: Muscarinic acetylcholine receptor M2 (Homo sapiens) (UniProt P08172)
Assay: M2 positive allosteric modulation, counter-screen, dose response, counter-screen, human, CHO Gqi5 cells, calcium fluorescence (AID 588746)
Conditions: CHO hM2/Gqi5 calcium mobilization, Fluo-4 fluorescence
Summary of the method: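 Assay system: CHO cells stably expressing human M2 receptor plus chimeric Gqi5 / Also added: ACh EC20 then ACh EC80 / Timing: compound 144 s before ACh EC20, EC80 86 s later, 37 °C / Signal: kinetic calcium fluorescence with Fluo-4 dye / Benchmarks: 1 mM ACh maximum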

Chain of Muscarinic acetylcholine receptor M2 (Homo sapiens) (P08172 whole entry, looked up): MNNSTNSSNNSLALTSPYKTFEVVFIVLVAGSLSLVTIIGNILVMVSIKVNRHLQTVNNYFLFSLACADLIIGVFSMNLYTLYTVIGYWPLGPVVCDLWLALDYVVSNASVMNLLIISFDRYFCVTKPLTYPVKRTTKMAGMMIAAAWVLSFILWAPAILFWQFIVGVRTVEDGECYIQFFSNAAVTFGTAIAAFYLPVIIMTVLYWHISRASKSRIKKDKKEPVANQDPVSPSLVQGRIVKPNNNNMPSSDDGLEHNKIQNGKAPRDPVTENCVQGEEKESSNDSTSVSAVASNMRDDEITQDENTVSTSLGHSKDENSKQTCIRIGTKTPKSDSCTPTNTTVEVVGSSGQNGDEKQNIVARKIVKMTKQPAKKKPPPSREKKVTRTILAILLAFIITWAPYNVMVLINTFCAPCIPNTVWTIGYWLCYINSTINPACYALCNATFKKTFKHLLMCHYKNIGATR

Cc1nc2sc(C(=O)NC3CC3)c(N)c2c(C)c1Cl
EC50: 548 nM

Cc1nc2sc(C(=O)NCc3ccccc3)c(N)c2c(C)c1Cl
percent of ACh max response (at 37.4 µM (top of the series)): inactive

Cc1nc2sc(C(=O)NCc3nccs3)c(N)c2c(C)c1Cl
percent of ACh max response (at 30 µM (top of the series)): inactive

Cc1nc2sc(C(=O)NCc3ccncn3)c(N)c2c(C)c1Cl
percent of ACh max response (at 30 µM (top of the series)): inactive

Cc1nc2sc(C(=O)NCc3ccc4c(c3)OCO4)c(N)c2c(C)c1Cl
percent of ACh max response (at 36.8 µM (top of the series)): inactive

Cc1nc2sc(C(=O)NCc3cccnc3)c(N)c2c(C)c1Cl
percent of ACh max response (at 45.3 µM (top of the series)): inactive

Cc1nc2sc(C(=O)NCc3cccc(F)c3F)c(N)c2c(C)c1Cl
percent of ACh max response (at 30 µM (top of the series)): inactive

Cc1nc2sc(C(=O)NCc3ccncc3)c(N)c2c(C)c1Cl
percent of ACh max response (at 45.3 µM (top of the series)): inactive

Cc1nc2sc(C(=O)NCCc3ccncc3)c(N)c2c(C)c1Cl
percent of ACh max response (at 30 µM (top of the series)): inactive
